From PMC10558795 (Redox Biology, 2023)
Structures can show the parent of a compound that is named as a salt. Where two headings read alike, the source gives them in different places.

Legend:
[1] = system: NQO1-YFP H1299 cells; experiment: Cell viability; format: cell-based, human
How it was run: (§1)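 NQO1-YFP H1299 reporter cells (YFP in NQO1 intron 1, constitutive mCherry) were seeded 1000/well in 384-well plates and cultured overnight. Primary screen: 1 μM compound in 0.1% DMSO, one well each, with CDDO 200 nM and 0.1% DMSO controls. Retests used 10-point serial dilutions from 10 µM in triplicate, with brusatol control. Imaged at 0, 24, 48, 64 h (YFP = NRF2 activity, mCherry = viability); IC₅₀ by curve fit.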

[2] = system: KYSE70 cells; experiment: High-content cytotoxicity screen; format: cell-based, human
How it was run: (§2)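 Cells were seeded at 1200/well in 384-well plates and cultured overnight. Test compound was added at […] serial dilution from 10 µM, in triplicate, for 3 days. Controls were 0.1% DMSO (negative), 30 µM benzethonium chloride and 0.1% Triton X-100 added just before staining (positive). Cells were stained with 0.5 µg/ml Hoechst and 100 nM YOYO1, four 4× images per well. Normalized total-cell and dead-cell percentages were fitted for IC₅₀.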

[3] = system: NRF2 activity (NQO1-YFP signal, CDDO-activated); experiment: High-throughput screen and dose response: NRF2 activity; format: cell-based, human
How it was run: as §1

[4] = system: KYSE180 cells; experiment: High-content cytotoxicity screen; format: cell-based, human
How it was run: as §2

[5] = system: NRF2 expression in NRF2^WT-KYSE450 cells; experiment: NRF2 expression in KYSE450 cells; format: cell-based, human
How it was run: (§3)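 Nuclear and cytosolic fractions prepared with an extraction kit, or whole-cell lysates in RIPA buffer. Proteins separated by SDS-PAGE, transferred to nitrocellulose, blocked and probed with primary antibody overnight at 4 °C. Chemiluminescence detected on film and quantified by densitometry; band data as mean ± SD, Student's t-test.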

[6] = system: NRF2 and NQO1 expression in NRF2^Mut-KYSE70 cells; experiment: Western blotting of NRF2 and NQO1 expression in KYSE70 cells; format: cell-based, human
How it was run: as §3

[7] = system: global translation; experiment: Protein synthesis assay; format: cell-based, human; settings: KYSE70; PYR 10 μM, MIT 20 nM; CHX positive control
How it was run: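 KYSE70 cells (37 °C, 5% CO₂) seeded at 2000 cells/well in 96-well plates; exposed to test compound or cycloheximide (positive control) in triplicate. Global translation measured with a commercial protein synthesis assay kit per manufacturer's protocol; cells imaged on a high-content imager.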

[8] = 90 mg/m^2, intravenous injection, cited from earlier work
[9] = system: NFE2L2 mRNA and NRF2 target genes; experiment: qPCR of NFE2L2 mRNA and NRF2 target genes; format: cell-based, human
How it was run: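 Gene expression quantified by real-time PCR using gene-specific primers and TaqMan probes on a 96-well real-time PCR system.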

[10] = system: ABCG2 and TOP2A expression; experiment: ABCG2 and TOP2A expression in KYSE70 cells; format: cell-based, human
[11] = system: NRF2 and NQO1 expression in NRF2^Mut-KYSE180 cells; experiment: Western blotting of NRF2 and NQO1 expression in KYSE180 cells; format: cell-based, human
How it was run: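 NRF2-mutant KYSE180 cells (37 °C, 5% CO₂) treated with test compound; nuclear and cytosolic fractions prepared with a nuclear extraction kit. Proteins separated by SDS-PAGE onto nitrocellulose, primary antibody overnight at 4 °C, chemiluminescence on film. Bands quantified by densitometry, mean ± SD, Student's t-test.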

[12] = target: NRF2-ARE binding (Homo sapiens, UniProt Q16236, W24C); experiment: ELISA-based TransAM NRF2-ARE binding assay with KYSE70 nuclear extracts
How it was run: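 TransAM ELISA: nuclear extract from untreated KYSE70 cells (20 μg/well) added to wells containing ARE oligonucleotide. Test compound, competitor or mutated competitor added, then 1 h incubation with mild agitation and washing. Anti-NRF2 antibody 1 h, then HRP-conjugated secondary antibody and substrate; A450nm read.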

[13] = target: NRF2 (NRF2^Mut-KYSE180) (Homo sapiens, UniProt Q16236, D77V); experiment: CHX chase analysis of NRF2 half-life in KYSE180 cells; format: cell-based; settings: PYR 10 μM, MIT 20 nM
How it was run: (§4)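 Cells were grown in RPMI1640 GlutaMAX with 10% FBS and 1% penicillin/streptomycin at 37 °C, 5% CO₂. They were pre-incubated 4 h with test compound, then given 200 μg/ml cycloheximide to block protein synthesis. Cells were harvested at set time points after cycloheximide. Total lysates were run on SDS-PAGE and blotted for NRF2 and GAPDH, and band densities were used to calculate NRF2 half-life.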

[14] = system: human NRF2 target genes in KYSE70 cells; experiment: RNAseq of KYSE70 cells; format: cell-based; settings: PYR 10 μM for 72 h, MIT 20 nM for 72 h
How it was run: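 Total RNA from treated and control cells made into Illumina libraries and sequenced (150 bp). Reads aligned to hg38 with RefSeq annotation and counted per gene; DEGs called by fold-change cut-off and corrected p-values. Gene set enrichment analysis performed; overall NRF2 target-gene mRNA level calculated on natural log scale.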

[15] = target: NRF2 (NRF2^WT-KYSE450) (Homo sapiens, UniProt Q16236); experiment: CHX chase analysis of NRF2 half-life in KYSE450 cells; format: cell-based; settings: PYR 10 μM, MIT 20 nM
How it was run: as §4

[16] = Homo sapiens, NCI-H1299, read-out: Cell viability (IC50, μM)
[17] = Homo sapiens, KYSE-70, 72 h, read-out: Cell death (IC50, μM)
[18] = Homo sapiens, KYSE-70, 72 h, read-out: Cell proliferation (IC50, μM)
[19] = Homo sapiens, NCI-H1299, read-out: NRF2 inhibition (IC50, μM)
[20] = Homo sapiens, KYSE-180, 72 h, read-out: Cell proliferation (IC50, μM)
[21] = read-out: Cell viability (IC50), H1299-NQO1-YFP cells
[22] = read-out: Cell death (IC50), KYSE70, 3 days
[23] = read-out: Cell proliferation (IC50), KYSE70, 3 days
[24] = read-out: NRF2 inhibition (IC50), H1299-NQO1-YFP cells, CDDO-activated YFP signal
[25] = read-out: Cell death (IC50), KYSE180, 3 days
[26] = read-out: Cell proliferation (IC50), KYSE180, 3 days

Chain of NRF2 (NRF2^WT-KYSE450) (Q16236 whole entry): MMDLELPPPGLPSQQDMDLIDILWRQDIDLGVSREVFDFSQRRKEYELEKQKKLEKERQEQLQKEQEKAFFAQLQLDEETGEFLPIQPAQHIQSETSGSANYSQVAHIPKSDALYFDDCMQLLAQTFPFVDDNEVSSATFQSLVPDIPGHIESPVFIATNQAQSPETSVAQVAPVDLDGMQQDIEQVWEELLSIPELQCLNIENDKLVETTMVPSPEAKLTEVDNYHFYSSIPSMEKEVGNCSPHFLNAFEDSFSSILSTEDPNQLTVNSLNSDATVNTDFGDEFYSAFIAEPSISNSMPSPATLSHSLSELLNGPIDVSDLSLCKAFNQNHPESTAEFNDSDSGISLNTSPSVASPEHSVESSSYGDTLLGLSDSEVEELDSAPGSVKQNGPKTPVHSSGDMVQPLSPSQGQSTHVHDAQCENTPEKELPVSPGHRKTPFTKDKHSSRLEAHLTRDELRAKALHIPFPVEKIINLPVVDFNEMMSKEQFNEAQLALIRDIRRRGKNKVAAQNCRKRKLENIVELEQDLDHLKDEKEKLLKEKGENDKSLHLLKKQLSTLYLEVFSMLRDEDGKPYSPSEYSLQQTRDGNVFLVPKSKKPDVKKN
Chain of NRF2 (NRF2^Mut-KYSE180) (Q16236 whole entry D77V): as the sequence (Q16236 whole entry) above, with D77V counted along it
Chain of NRF2-ARE binding (Q16236 whole entry W24C): as the sequence (Q16236 whole entry) above, with W24C counted along it

Nc1nc(N)c2nc(-c3ccccc3)c(N)nc2n1 [Triamterene]
IC50 [1, 16]: 3.7 µM
IC50 [2, 17]: > 10 µM
IC50 [2, 18]: 7.7 µM
IC50 [3, 19]: 0.72 µM
IC50 [4, 20]: > 10 µM

CC(C)NC[C@H](O)c1ccc(O)c(O)c1 [Isoproterenol bitratrate]
IC50 [1, 21]: > 10 µM
IC50 [2, 22]: > 10 µM
IC50 [2, 23]: 4.9 µM
IC50 [3, 24]: 0.43 µM
IC50 [4, 25]: > 10 µM
IC50 [4, 26]: > 10 µM

CCC(NC(C)C)C(O)c1ccc(O)c(O)c1 (stereo not shown) [Isoetharine mesylate]
IC50 [1, 16]: > 10 µM
IC50 [2, 18]: > 10 µM
IC50 [3, 19]: 0.49 µM
IC50 [4, 20]: > 10 µM

CN(Cc1cnc2nc(N)nc(N)c2n1)c1ccc(C(=O)N[C@@H](CCC(=O)O)C(=O)O)cc1 [MTX, methotrexate]
NRF2 expression [5]: significantly inhibited NRF2 expression
NRF2 expression ([6]; NRF2^Mut-KYSE70 cells): significantly inhibited NRF2 expression

CC(C)NCC(O)c1ccc(O)c(O)c1 (stereo not shown) [Isoproterenol hydrochloride]
IC50 [1, 16]: > 10 µM
IC50 [2, 17]: > 10 µM
IC50 [2, 18]: 5.2 µM
IC50 [3, 19]: 0.84 µM
IC50 [4, 20]: > 10 µM

CN1CC[C@@]2(C)c3cc(O)ccc3N(C)[C@@H]12 [Eseroline fumarate]
IC50 [1, 21]: > 10 µM
IC50 [2, 22]: > 10 µM
IC50 [2, 23]: 10 µM
IC50 [3, 24]: 0.26 µM
IC50 [4, 25]: > 10 µM
IC50 [4, 26]: > 10 µM

O=C1c2c(O)ccc(O)c2C(=O)c2c(NCCNCCO)ccc(NCCNCCO)c21 [MIT, mitoxantrone dihydrochloride]
Global translation [7]: Neither PYR (10 μM) nor MIT (20 nM) inhibited global translation
IC50 [1, 16]: > 10 µM
IC50 [2, 17]: 0.00324 µM
IC50 [2, 18]: 0.00584 µM
Cmax in the plasma [8]: 6430 ± 2430 ng/mL
Cmax ([8]; read-out: Cmax in the plasma): 12.4 ± 4.7 µM
IC50 [3, 19]: 0.035 µM
NFE2L2 mRNA and NRF2 target genes (AKR1B10, AKR1C2, AKR1C3, PGD, SLC7A11, TKT) by qPCR [9]: downregulation
ABCG2 and TOP2A expression [10]: increased
Expression of nuclear NRF2 and cytoplasmic NQO1 [11]: inhibited the expression of nuclear NRF2 and cytoplasmic NQO1 in a dose- and time-dependent manner
NRF2-ARE binding activity [12]: did not observe any changes
Effect on NRF2 half-life [13]: shortened NRF2 half-life
Overall mRNA expression level of human NRF2 target genes [14]: significantly reduced
Effect on NRF2 half-life [15]: not changed
Expression of nuclear NRF2 and cytoplasmic NQO1 ([6]; KYSE70 cells): inhibited the expression of nuclear NRF2 and cytoplasmic NQO1 in a dose- and time-dependent manner
IC50 ([4]; Homo sapiens, KYSE-180, 72 h, read-out: Cell death (IC50, μM)): 0.00522 µM
IC50 [4, 20]: 0.00457 µM

CCOc1ccc2c(c1)C(C)=CC(C)(C)N2 [Ethoxyquin]
IC50 [1, 16]: > 10 µM
IC50 [2, 18]: > 10 µM
IC50 [3, 19]: 0.29 µM
IC50 [4, 20]: > 10 µM
